Source: ChEMBL document CHEMBL4007396, “New diphenylmethane derivatives as peroxisome proliferator-activated receptor alpha/gamma dual agonists endowed with anti-proliferative effects and mitochondrial activity” (Eur J Med Chem, 2017)
Activity calls are given as the source filed them. The calls are words filed in the database; no cut-off is given here.

Key:
[1] = target: T1, Peroxisome proliferator-activated receptor gamma (Homo sapiens, UniProt P37231); experiment: Binding affinity to PPARgamma (unknown origin) assessed as kinetic dissociation constant by SPR assay
T1 sequence (P37231 whole entry): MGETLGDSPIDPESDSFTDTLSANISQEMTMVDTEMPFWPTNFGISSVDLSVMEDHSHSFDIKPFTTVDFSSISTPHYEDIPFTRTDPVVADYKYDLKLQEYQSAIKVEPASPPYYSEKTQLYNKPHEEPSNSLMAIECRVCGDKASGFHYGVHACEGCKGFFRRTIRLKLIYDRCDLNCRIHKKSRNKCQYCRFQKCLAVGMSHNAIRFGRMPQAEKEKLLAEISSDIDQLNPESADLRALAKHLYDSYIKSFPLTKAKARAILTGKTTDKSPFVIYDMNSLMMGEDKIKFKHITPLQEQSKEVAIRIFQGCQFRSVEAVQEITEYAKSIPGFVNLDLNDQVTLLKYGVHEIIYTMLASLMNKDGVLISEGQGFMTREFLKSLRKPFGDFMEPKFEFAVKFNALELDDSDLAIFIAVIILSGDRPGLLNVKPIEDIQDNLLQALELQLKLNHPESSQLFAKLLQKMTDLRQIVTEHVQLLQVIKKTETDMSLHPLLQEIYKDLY

[2] = target: T2, Peroxisome proliferator-activated receptor delta (Homo sapiens, UniProt Q03181); experiment: Binding affinity to PPARdelta (unknown origin) assessed as thermodynamic dissociation constant by SPR assay
T2 sequence (Q03181 whole entry): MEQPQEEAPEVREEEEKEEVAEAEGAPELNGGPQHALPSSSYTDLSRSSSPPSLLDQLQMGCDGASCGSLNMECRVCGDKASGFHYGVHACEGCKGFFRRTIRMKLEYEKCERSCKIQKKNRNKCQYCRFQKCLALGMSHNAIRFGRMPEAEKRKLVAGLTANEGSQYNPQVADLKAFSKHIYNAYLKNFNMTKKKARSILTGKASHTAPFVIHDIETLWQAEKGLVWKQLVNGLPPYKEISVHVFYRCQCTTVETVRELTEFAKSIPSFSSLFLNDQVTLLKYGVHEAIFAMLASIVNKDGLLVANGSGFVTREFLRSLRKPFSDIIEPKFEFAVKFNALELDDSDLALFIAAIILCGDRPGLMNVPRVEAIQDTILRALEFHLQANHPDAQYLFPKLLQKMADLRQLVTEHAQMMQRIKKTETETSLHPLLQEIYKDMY

[3] = target: T3, Peroxisome proliferator-activated receptor alpha (Homo sapiens) (UniProt Q07869); experiment: Agonist activity at PPARalpha assessed as induction of positive regulatory loop based receptor transcriptional activation by measuring upregulation of PPARalpha protein expression level in human HepG2 cells at 1 uM after 48 hrs by Western blot method; type: cell-based
T3 sequence (whole entry): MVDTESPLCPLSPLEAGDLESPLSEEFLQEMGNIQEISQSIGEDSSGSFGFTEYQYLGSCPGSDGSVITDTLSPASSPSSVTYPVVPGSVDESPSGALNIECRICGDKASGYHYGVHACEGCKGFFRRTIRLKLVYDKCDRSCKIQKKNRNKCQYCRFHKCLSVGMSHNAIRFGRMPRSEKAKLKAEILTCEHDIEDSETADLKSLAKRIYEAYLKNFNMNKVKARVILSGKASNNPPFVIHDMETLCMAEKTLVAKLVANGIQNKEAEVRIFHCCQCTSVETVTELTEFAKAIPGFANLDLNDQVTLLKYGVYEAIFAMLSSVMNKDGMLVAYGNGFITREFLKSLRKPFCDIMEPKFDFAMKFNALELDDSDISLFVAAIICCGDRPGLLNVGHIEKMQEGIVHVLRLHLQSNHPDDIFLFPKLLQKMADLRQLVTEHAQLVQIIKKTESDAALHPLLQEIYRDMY
How it was run: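 HepG2 serum-depleted 24 h, then treated 48 h with 1 μM compound (Wy-14,643 at 50 μM as reference). Nitrocellulose immunoblots probed for CAC, CPT1 or PPARα with β-actin loading control, chemiluminescent detection; band densitometry expressed as fold change versus untreated cells; three independent experiments.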

[4] = target: T4, Peroxisome proliferator-activated receptor gamma (Homo sapiens) (UniProt P37231); experiment: Agonist activity at PPARgamma in human HT-29 cells harboring APC mutant assessed as inhibition of Wnt/beta-catenin signaling pathway by measuring decrease in c-Myc level at 10 uM treated for 24 hrs by Western blot method; type: cell-based
T4 sequence (whole entry): T1 sequence (P37231 whole entry)
How it was run: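 RIPA lysates, 80 μg protein immunoblotted for c-Myc with β-actin loading control; c-Myc/β-actin densitometry, mean ± SD of at least three independent experiments.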

[5] = target: T3, Peroxisome proliferator-activated receptor alpha (Homo sapiens); experiment: Agonist activity at PPARalpha assessed as induction of positive regulatory loop based receptor transcriptional activation by measuring upregulation of PPARalpha mRNA level in human HepG2 cells at 1 uM after 24 hrs by RT-PCR method; type: cell-based
How it was run: (§1)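 Serum-free HepG2 exposed 24 h to 1 μM test agent (Wy-14,643 reference at 50 μM). RNA extracted from 1x10⁶ cells; TaqMan real-time RT-PCR for CAC, CPT1 or PPARα, normalized to β-actin. Mean ± SD of three independent duplicate experiments; one-way ANOVA with Bonferroni test.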

HEK-293T = experiment: Effect on p21waf1/cip1 protein expression in HEK293T cells at 10 uM after 48 hrs by Western blot method; type: cell-based; conditions: human
How it was run: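 HT-29 or HEK293T cells in DMEM/10% FBS treated 48 h with 10 μM compound (DMSO vehicle, final below 0.1%). RIPA lysates (with protease inhibitors), 80 μg protein per lane immunoblotted for p21waf1/cip1 with β-actin loading control; densitometric p21/β-actin ratio, mean ± SD of at least three independent experiments.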

[6] = target: T5, Peroxisome proliferator-activated receptor alpha (Homo sapiens, UniProt Q07869); experiment: Binding affinity to PPARalpha (unknown origin) assessed as thermodynamic dissociation constant by SPR assay; conditions: read-out: Kd
T5 sequence (Q07869 whole entry): T3 sequence (whole entry)

[7] = target: T5, Peroxisome proliferator-activated receptor alpha; experiment: Transactivation of GAL4-fused human PPARalpa LBD expressed in human HepG2 cells after 20 hrs by luciferase reporter gene assay; type: cell-based
[8] = target: T3, Peroxisome proliferator-activated receptor alpha (Homo sapiens); experiment: Agonist activity at PPARalpha in human HepG2 cells assessed as increase in CAC mRNA level at 1 uM after 24 hrs by RT-PCR method; type: cell-based; how it was run: as §1

SMILES: C[C@H](Oc1ccc(Cc2ccc(OCc3coc(-c4ccccc4)n3)cc2)cc1)C(=O)O
- Kd [1]: 0.099 s⁻¹
- Kd [2]: Not Active
- Activity [3]: Active
- Activity [4]: Active
- Activity [5]: Active
- Activity (HEK-293T): Non-Toxic
- Kd [6]: 0.75 nM
- EC50 [7]: 46 nM
- Activity [8]: Active

SMILES: C[C@@H](Oc1ccc(Cc2ccc(OCc3coc(-c4ccccc4)n3)cc2)cc1)C(=O)O
- Kd [1]: 0.095 s⁻¹
- Kd [2]: Not Active
- Activity [3]: Active
- Activity [4]: Active
- Activity [5]: Active
- Activity (HEK-293T): Non-Toxic
- Kd [6]: 0.86 nM
- EC50 [7]: 42 nM
- Activity [8]: Active
